Measurements reported in ChEMBL document CHEMBL1154881, “Synthesis and antimicrobial activities of novel 1,5-diaryl pyrazoles” (2010).
Converted amounts (≈) assume the structure as drawn.

Legend:
[1] = test system: Klebsiella pneumoniae; assay: Antibacterial activity against Klebsiella pneumoniae after 24 hrs by disk diffusion method; type: functional
Procedure, shortened: (§1)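 Disc diffusion, each concentration tested in triplicate on nutrient agar seeded separately with fresh bacteria. Incubation 37 °C, 24 h. Solvent and growth controls included. Zones of inhibition recorded. The K. pneumoniae strain was recultured.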

[2] = test system: Staphylococcus aureus; assay: Antibacterial activity against Staphylococcus aureus ATTC 25923 after 24 hrs by disk diffusion method; type: functional; procedure, shortened: as §1
[3] = test system: Aspergillus flavus; assay: Antifungal activity against Aspergillus flavus NCIM 524 after 3 to 4 days by serial plate dilution method; type: functional
Procedure, shortened: (§2)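 Sabouraud's agar (peptone 1 g, D-glucose 4 g, agar 2 g per 100 ml water, pH 5.7) plates were lawned with spore suspension (a loopful in 3 ml normal saline) and dried 1 h at 37 °C. Wells were punched and filled with compound in DMSO at 10–50 mg/ml, with a DMSO control. Plates in triplicate, 37 °C for 3–4 days.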

[4] = test system: Aspergillus fumigatus; assay: Antifungal activity against Aspergillus fumigatus NCIM 902 after 3 to 4 days by serial plate dilution method; type: functional; procedure, shortened: as §2
[5] = test system: Talaromyces marneffei; assay: Antifungal activity against Penicillium marneffei after 3 to 4 days by serial plate dilution method; type: functional; procedure, shortened: as §2
[6] = test system: Pseudomonas aeruginosa; assay: Antibacterial activity against Pseudomonas aeruginosa ATTC 27853 after 24 hrs by disk diffusion method; type: functional; procedure, shortened: as §1
[7] = test system: Escherichia coli; assay: Antibacterial activity against Escherichia coli ATTC 25922 after 24 hrs by disk diffusion method; type: functional; procedure, shortened: as §1
[8] = test system: Trichophyton mentagrophytes; assay: Antifungal activity against Trichophyton mentagrophytes after 3 to 4 days by serial plate dilution method; type: functional; procedure, shortened: as §2
[9] = test system: Escherichia coli; assay: Antibacterial activity against Escherichia coli ATTC 25922 after 24 hrs by broth dilution method; type: functional; conditions: ATTC 25922, 24 h
[10] = test system: Staphylococcus aureus; assay: Antibacterial activity against Staphylococcus aureus ATTC 25923 after 24 hrs by broth dilution method; type: functional; conditions: ATTC 25923, 24 h
[11] = test system: Klebsiella pneumoniae; assay: Antibacterial activity against Klebsiella pneumoniae after 24 hrs by […]
[12] = test system: Trichophyton mentagrophytes; assay: Antifungal activity against Trichophyton mentagrophytes at 10 to 50 ug/ml after 3 to 4 days; type: functional
[13] = test system: Pseudomonas aeruginosa; assay: Antibacterial activity against Pseudomonas aeruginosa ATTC 27853 after 24 hrs by broth dilution method; type: functional; conditions: ATTC 27853, 24 h
[14] = test system: Talaromyces marneffei; assay: Antifungal activity against Penicillium marneffei at 10 to 50 ug/ml after 3 to 4 days; type: functional

Structure (SMILES)	MIC [9]	MIC [10]	MIC [11]	MIC [12]	MIC [13]	MIC [14]	inhibition zone (IZ) [1]	inhibition zone (IZ) [2]	inhibition zone (IZ) [3]	inhibition zone (IZ) [4]	inhibition zone (IZ) [5]	inhibition zone (IZ) [6]	inhibition zone (IZ) [7]	inhibition zone (IZ) [8]
Cc1nc(-c2cc(-c3ccc(Cl)cc3)n(-c3ccc(F)cc3)n2)sc1-c1n[nH]c(=O)o1							<10 mm	<10 mm	<10 mm	<10 mm	<10 mm	<10 mm	<10 mm	<10 mm
Cc1cc(C2CCCCC2)n(O)c(=O)c1.NCCO [CICLOPIROX OLAMINE]				3.12 µg/mL		6.25 µg/mL			27 mm	26 mm	23 mm			27 mm
O=C(O)c1cn(C2CC2)c2cc(N3CCNCC3)c(F)cc2c1=O [CIPROFLOXACIN]	6.25 µg/mL (≈ 18.9 µM)	6.25 µg/mL (≈ 18.9 µM)	6.25 µg/mL (≈ 18.9 µM)		6.25 µg/mL (≈ 18.9 µM)		24 mm	23 mm				28 mm	32 mm	
CCOC(=O)c1sc(NC(=O)c2cc(-c3ccc(Cl)cc3)n(-c3ccc(F)cc3)n2)nc1C							<10 mm	<10 mm	<10 mm	<10 mm	<10 mm	<10 mm	<10 mm	<10 mm
Cc1nc(-c2cc(-c3ccc(Cl)cc3)n(-c3ccc(F)cc3)n2)sc1C(=O)NNC(=S)NC(=O)c1ccccc1							<10 mm	<10 mm	<10 mm	<10 mm	<10 mm	<10 mm	<10 mm	<10 mm
N#Cc1ccc(NC(=O)N2CCN(C(=O)c3cc(-c4ccc(Cl)cc4)n(-c4ccc(F)cc4)n3)CC2)cc1	12.5 µg/mL (≈ 23.6 µM)	12.5 µg/mL (≈ 23.6 µM)		12.5 µg/mL (≈ 23.6 µM)		12.5 µg/mL (≈ 23.6 µM)	19 mm	21 mm	<10 mm	24 mm	23 mm	<10 mm	19 mm	21 mm
O=C(Nc1ccc(Cl)nc1)c1cc(-c2ccc(Cl)cc2)n(-c2ccc(F)cc2)n1							<10 mm	<10 mm	<10 mm	<10 mm	<10 mm	<10 mm	<10 mm	<10 mm
Cc1nc(NC(=O)c2cc(-c3ccc(Cl)cc3)n(-c3ccc(F)cc3)n2)sc1C(=O)O							<10 mm	<10 mm	<10 mm	<10 mm	<10 mm	<10 mm	<10 mm	<10 mm

More lines, main results first:

MIC [9]	MIC [10]	MIC [11]	MIC [12]	MIC [13]	MIC [14]	Structure (SMILES)	inhibition zone (IZ) [1]	inhibition zone (IZ) [2]	inhibition zone (IZ) [3]	inhibition zone (IZ) [4]	inhibition zone (IZ) [5]	inhibition zone (IZ) [6]	inhibition zone (IZ) [7]	inhibition zone (IZ) [8]
12.5 µg/mL (≈ 26.2 µM)	12.5 µg/mL (≈ 26.2 µM)	12.5 µg/mL (≈ 26.2 µM)	12.5 µg/mL (≈ 26.2 µM)	50 µg/mL (≈ 105 µM)	12.5 µg/mL (≈ 26.2 µM)	CS(=O)(=O)OC1CCN(C(=O)c2cc(-c3ccc(Cl)cc3)n(-c3ccc(F)cc3)n2)CC1	23 mm	26 mm	31 mm	25 mm	29 mm	21 mm	28 mm	28 mm
12.5 µg/mL (≈ 19.4 µM)	12.5 µg/mL (≈ 19.4 µM)	50 µg/mL (≈ 77.8 µM)	12.5 µg/mL (≈ 19.4 µM)		12.5 µg/mL (≈ 19.4 µM)	Cc1nc(-c2cc(-c3ccc(Cl)cc3)n(-c3ccc(F)cc3)n2)sc1C(=O)NNC(=O)NC(=O)c1ccc(C(F)(F)F)cc1	19 mm	19 mm	<10 mm	25 mm	22 mm	<10 mm	20 mm	17 mm
12.5 µg/mL (≈ 27.4 µM)	12.5 µg/mL (≈ 27.4 µM)		12.5 µg/mL (≈ 27.4 µM)	50 µg/mL (≈ 109 µM)	12.5 µg/mL (≈ 27.4 µM)	N#Cc1ccc(-c2csc(-c3cc(-c4ccc(Cl)cc4)n(-c4ccc(F)cc4)n3)n2)cc1	17 mm	19 mm	<10 mm	<10 mm	22 mm	19 mm	20 mm	22 mm
		12.5 µg/mL (≈ 32.5 µM)	50 µg/mL (≈ 130 µM)	50 µg/mL (≈ 130 µM)		O=C(c1cc(-c2ccc(Cl)cc2)n(-c2ccc(F)cc2)n1)N1CCNCC1	19 mm	<10 mm	25 mm	23 mm	<10 mm	19 mm	<10 mm	19 mm
12.5 µg/mL (≈ 27.6 µM)	12.5 µg/mL (≈ 27.6 µM)	12.5 µg/mL (≈ 27.6 µM)	12.5 µg/mL (≈ 27.6 µM)		12.5 µg/mL (≈ 27.6 µM)	O=C(c1cc(-c2ccc(Cl)cc2)n(-c2ccc(F)cc2)n1)N1CCN(C(=O)C2CC2)CC1	19 mm	20 mm	24 mm	22 mm	21 mm	17 mm	20 mm	20 mm
12.5 µg/mL (≈ 24.5 µM)	12.5 µg/mL (≈ 24.5 µM)		12.5 µg/mL (≈ 24.5 µM)		12.5 µg/mL (≈ 24.5 µM)	C=CCNC(=O)NNC(=O)c1sc(-c2cc(-c3ccc(Cl)cc3)n(-c3ccc(F)cc3)n2)nc1C	21 mm	21 mm	21 mm	23 mm	21 mm	<10 mm	22 mm	19 mm
12.5 µg/mL (≈ 29.2 µM)	12.5 µg/mL (≈ 29.2 µM)	50 µg/mL (≈ 117 µM)	12.5 µg/mL (≈ 29.2 µM)		12.5 µg/mL (≈ 29.2 µM)	Cc1nc(-c2cc(-c3ccc(Cl)cc3)n(-c3ccc(F)cc3)n2)sc1C(=O)NN	19 mm	20 mm	<10 mm	19 mm	20 mm	19 mm	18 mm	19 mm
12.5 µg/mL (≈ 31.3 µM)	12.5 µg/mL (≈ 31.3 µM)	12.5 µg/mL (≈ 31.3 µM)	12.5 µg/mL (≈ 31.3 µM)		12.5 µg/mL (≈ 31.3 µM)	O=C(c1cc(-c2ccc(Cl)cc2)n(-c2ccc(F)cc2)n1)N1CCC(O)CC1	21 mm	23 mm	29 mm	27 mm	24 mm	29 mm	24 mm	26 mm
12.5 µg/mL (≈ 25.9 µM)	12.5 µg/mL (≈ 25.9 µM)		12.5 µg/mL (≈ 25.9 µM)		12.5 µg/mL (≈ 25.9 µM)	CCCCCC(=O)N1CCN(C(=O)c2cc(-c3ccc(Cl)cc3)n(-c3ccc(F)cc3)n2)CC1	21 mm	18 mm	<10 mm	28 mm	19 mm	<10 mm	18 mm	20 mm
12.5 µg/mL (≈ 26.8 µM)						Fc1ccc(-n2nc(-c3nc(-c4ccc(Cl)cc4)cs3)cc2-c2ccc(Cl)cc2)cc1	17 mm	<10 mm	<10 mm	<10 mm	<10 mm	16 mm	21 mm	19 mm
12.5 µg/mL (≈ 26.7 µM)	12.5 µg/mL (≈ 26.7 µM)	50 µg/mL (≈ 107 µM)	12.5 µg/mL (≈ 26.7 µM)		12.5 µg/mL (≈ 26.7 µM)	C=CCNC(=O)N1CCN(C(=O)c2cc(-c3ccc(Cl)cc3)n(-c3ccc(F)cc3)n2)CC1	19 mm	20 mm	19 mm	16 mm	24 mm	19 mm	19 mm	22 mm
12.5 µg/mL (≈ 27.4 µM)	12.5 µg/mL (≈ 27.4 µM)	50 µg/mL (≈ 110 µM)	12.5 µg/mL (≈ 27.4 µM)		12.5 µg/mL (≈ 27.4 µM)	CCNC(=O)N1CCN(C(=O)c2cc(-c3ccc(Cl)cc3)n(-c3ccc(F)cc3)n2)CC1	17 mm	18 mm	17 mm	18 mm	19 mm	<10 mm	19 mm	24 mm
